Test [1] deals with H4IIE. Kind of test: Increase of AMPK phosphorylation at Thr172 in rat H4IIE cells at 5 to 10 uM after 1 hr by ELISA. The format is cell-based. The essentials:
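Confluent H4IIE cells in 96-well plates were starved overnight in serum-free DMEM (1 g/L glucose), then treated 1 h at 37 °C. Cells were fixed in 4% formaldehyde and endogenous peroxidase quenched with H2O2. Plates were blocked with 10% FBS and probed overnight at 4 °C with anti-p-AMPKα (Thr172), then with HRP secondary and TMB read-out. Mean ± SE, n = 4; Dunnett's test against basal.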

Test [2] deals with Mus musculus. The experiment in a line: Activation of AMPK in C57BL/6J mouse white adipose tissue assessed as phosphorylated ACC level at 200 mg/kg, po after 2 hrs by Western blot analysis. Type of test: functional, organism-based. Set-up: dose 200 mg/kg. The essentials:
(§1)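 Male C57BL/6J mice (10 weeks), fasted 4 h, given a single oral dose of 200 mg/kg in 0.5% carboxymethyl cellulose with 0.5% polyoxyethylene sorbitan. Dissected under chloral hydrate anesthesia (500 mg/kg ip) 2 h later. Liver, epididymal white adipose and quadriceps were homogenized in RIPA buffer and immunoblotted for p-AMPKα (Thr172) and p-ACC (Ser79). Signals normalized to α-tubulin; mean ± SE, 5 mice; Student's t test against vehicle.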
Background: Immunoblotting shows a protein as a band on a membrane.

Test [3] is filed under the species Rattus norvegicus. Kind of test: Inhibition of rat liver mitochondrial respiratory chain complex 1 assessed as reduction of oxygen consumption at stage 4 in presence of glutamate and malate. The essentials:
(§2)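 Liver mitochondria from Wistar rats were isolated by differential centrifugation in sucrose/Tris-MOPS/EGTA at pH 7.4, with respiratory control ratio 5−7. O2 uptake was measured with a Clark electrode, State 3/4 induced by 100 μM ADP. Complex I substrate was 5 mM glutamate plus 2.5 mM malate; complex II substrate was 5 mM succinate plus 2 μM rotenone. Dose−response run; mean ± SE, n = 3.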

Test [4] has as its system 3T3-L1. Kind of test: Activation of AMPK in mouse 3T3L1 cells assessed as increase of ADP level by spectrophotometric analysis. The format is cell-based. The essentials:
(§3)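 Serum-starved H4IIE hepatoma cells, differentiated C2C12 myotubes and differentiated 3T3-L1 adipocytes were exposed 1, 2 and 2 h respectively. Cells were lysed in Tris/SDS/glycerol, nuclease-digested, perchloric acid-extracted and neutralized. ATP, ADP and AMP were separated by C18 HPLC in phosphate buffer at pH 6.2, 40 °C, with detection at […]. AMP/ATP and ADP/ATP ratios were calculated from these levels; mean ± SE, n = 3.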

Test [5] has as its system Mus musculus. The experiment in a line: Activation of AMPK in glucose loaded C57BL/6J mouse assessed as decrease of AUC of blood glucose level at 100 to 200 mg/kg, po after 1 hr by oral glucose tolerance test. Type of test: functional, organism-based. The procedure, abridged:
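Male C57BL/6J mice, fasted 15 h, dosed orally at 100 or 200 mg/kg. Glucose (1 M solution, 1 g/kg) given orally 60 min later. Tail-vein blood glucose read at 0, 15, 30, 45, 60, 90 and 120 min, and AUC calculated from the curve. Mean ± SE, 5 mice; one-way ANOVA with Dunnett's test against vehicle.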

Test [6] deals with Mus musculus. The experiment in a line: Activation of AMPK in glucose loaded C57BL/6J mouse assessed as decrease of AUC of blood glucose level at 500 mg/kg, po after 1 hr by oral glucose tolerance test. Type of test: functional, organism-based. Set-up: dose 500 mg/kg.
In test [7] the test system is C2C12. The experiment in a line: Activation of AMPK in mouse C2C12 cells assessed as increase of AMP level by spectrophotometric analysis. Type of test: cell-based. The essentials:
as §3

The subject of test [8] is Mus musculus. Kind of test: Activation of AMPK in C57BL/6J mouse skeletal muscle at 200 mg/kg, po after 2 hrs by Western blot analysis. Set-up: dose 200 mg/kg. The conditions noted are these: Muscle tissue. The format is functional, organism-based. The essentials: as §1
For test [9], the system named is H4IIE. Kind of test: Activation of AMPK in rat H4IIE cells assessed as increase of ADP/ATP ratio level after 1 hr by spectrophotometric analysis. The format is cell-based. The essentials: as §3
Test [10] has as its system H4IIE. Kind of test: Activation of AMPK in rat H4IIE cells assessed as increase of AMP/ATP ratio level after 1 hr by spectrophotometric analysis. The format is cell-based. The procedure, abridged: as §3
For test [11], the system named is H4IIE. Kind of test: Activation of AMPK in rat H4IIE cells assessed as increase of AMP level by spectrophotometric analysis. The format is cell-based. The essentials: as §3
In test [12] the test system is Mus musculus. Kind of test: Activation of AMPK in C57BL/6J mouse skeletal muscle assessed as increase of PGC-1alpha transcription at 100 to 200 mg/kg, po after 2 hrs by RT-qPCR analysis. The conditions noted are these: Muscle tissue. A general note: Real-time PCR tracks product formation cycle by cycle.
Test [13] concerns C2C12. The experiment in a line: Activation of AMPK in mouse C2C12 cells assessed as increase of ADP level by spectrophotometric analysis. The format is cell-based. The essentials:
as §3

In test [14] the target is 5'-AMP-activated protein kinase catalytic subunit alpha-1 (Rattus norvegicus) (UniProt P54645). The experiment in a line: Increase of AMPKalpha phosphorylation at Thr172 in rat H4IIE cells at 0.3 uM after […] by Western blot analysis. Type of test: cell-based.
Sequence of 5'-AMP-activated protein kinase catalytic subunit alpha-1 (Rattus norvegicus) (P54645 whole entry): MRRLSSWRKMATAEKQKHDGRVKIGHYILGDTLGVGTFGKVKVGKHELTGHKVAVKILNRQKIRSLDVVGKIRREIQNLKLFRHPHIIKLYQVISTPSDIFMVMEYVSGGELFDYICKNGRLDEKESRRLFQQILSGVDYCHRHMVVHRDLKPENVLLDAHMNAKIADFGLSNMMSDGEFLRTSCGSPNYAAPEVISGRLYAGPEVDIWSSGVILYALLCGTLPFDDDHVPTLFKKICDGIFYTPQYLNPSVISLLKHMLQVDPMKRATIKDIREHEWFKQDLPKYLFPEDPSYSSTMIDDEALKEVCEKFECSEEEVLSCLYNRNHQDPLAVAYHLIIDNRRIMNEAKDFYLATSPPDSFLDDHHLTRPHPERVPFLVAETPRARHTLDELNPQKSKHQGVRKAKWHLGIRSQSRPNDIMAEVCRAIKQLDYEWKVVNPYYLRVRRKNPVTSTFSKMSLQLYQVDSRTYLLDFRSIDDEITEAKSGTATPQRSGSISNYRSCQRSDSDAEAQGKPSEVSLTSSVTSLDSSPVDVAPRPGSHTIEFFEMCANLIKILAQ
For test [15], the system named is 3T3-L1. The experiment in a line: Activation of AMPK in mouse 3T3L1 cells assessed as decrease of ATP level by spectrophotometric analysis. The format is cell-based. The procedure, abridged:
as §3

Test [16] relates to 3T3-L1. Kind of test: Activation of AMPK in mouse 3T3L1 cells assessed as increase of ADP/ATP ratio level after 2 hrs by spectrophotometric analysis. Type of test: cell-based. The essentials: as §3
Test [17] is filed under the species Rattus norvegicus. Kind of test: Inhibition of rat liver mitochondrial respiratory chain complex 2 assessed as reduction of oxygen consumption at stage 4 in presence of succinate and rotenone. The essentials: as §2
The test system of test [18] is C2C12. The experiment in a line: Activation of AMPK in mouse C2C12 cells assessed as decrease of ATP level by spectrophotometric analysis. Type of test: cell-based. The procedure, abridged:
as §3

Test [19] has as its target AMP-activated protein kinase, AMPK (Homo sapiens) (UniProt P54646+O43741+P54619+Q9UGJ0+Q9Y478+Q13131+Q9UGI9). The experiment in a line: Activation of AMPK in LKB1-deficient human HeLa cells at 10 to 100 uM after 1 hr by Western blot analysis. The format is cell-based.
Test [20] has as its system Mus musculus. Kind of test: Activation of AMPK in C57BL/6J mouse liver assessed as phosphorylated ACC level at 200 mg/kg, po after 2 hrs by Western blot analysis. Type of test: functional, organism-based. Set-up: dose 200 mg/kg. The essentials:
as §1

Test [21] relates to Mus musculus. The experiment in a line: Activation of AMPK in C57BL/6J mouse liver at 200 mg/kg, po after 2 hrs by Western blot analysis. The format is functional, organism-based. Set-up: dose 200 mg/kg. The essentials: as §1
The test system of test [22] is 3T3-L1. The experiment in a line: Activation of AMPK in mouse 3T3L1 cells assessed as increase of AMP level by spectrophotometric analysis. Type of test: cell-based. The procedure, abridged:
as §3

Test [23] deals with 5'-AMP-activated protein kinase catalytic subunit alpha-1 (Mus musculus) (UniProt Q5EG47). Kind of test: Increase of AMPKalpha phosphorylation at Thr172 in mouse 3T3L1 cells at 10 uM after 2 hrs by Western blot analysis. Type of test: cell-based. Particulars: 3T3-L1. The essentials:
(§4)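 Cells were starved, then treated 2 h with 2 mM AICAR as reference. C2C12 cells were myotubes differentiated 4 days in 2% horse serum. 3T3-L1 cells were adipocytes differentiated with insulin, dexamethasone and IBMX and used at days 10−14. Lysates were immunoblotted on 7.5% SDS-PAGE for p-AMPKα (Thr172), p-ACC (Ser79), total AMPKα and total ACC.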

Test [24] shares this target. The experiment in a line: Increase of AMPKalpha phosphorylation at Thr172 in mouse C2C12 cells at 5 uM after 2 hrs by Western blot analysis. The format is cell-based. The procedure, abridged:
as §4

Test [25] addresses 5'-AMP-activated protein kinase catalytic subunit alpha-1 (Rattus norvegicus) (UniProt P54645). Kind of test: Activation of AMPKalpha in rat H4IIE cells assessed as ACC phosphorylation at Ser79 after 1 hr by Western blot analysis. The format is cell-based. The procedure, abridged:
(§5)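 H4IIE cells grown in 1 g/L glucose DMEM, serum-starved overnight, then treated 1 h; 2 mM AICAR served as reference. Lysates (50−100 μg protein) were run on 7.5% SDS-PAGE and immunoblotted for p-AMPKα (Thr172), p-ACC (Ser79), total AMPKα and total ACC.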

The species named for test [26] is Rattus norvegicus. The experiment in a line: Inhibition of rat liver mitochondrial respiratory chain complex 1 assessed as reduction of oxygen consumption at stage 4 at 10 uM in presence of glutamate and ADP. The procedure, abridged: as §2
Test [27] deals with H4IIE. Kind of test: Activation of AMPK in rat H4IIE cells assessed as increase of ADP level by spectrophotometric analysis. The format is cell-based. The essentials: as §3
The test system of test [28] is Mus musculus. The experiment in a line: Activation of AMPK in C57BL/6J mouse white adipose tissue at 200 mg/kg, po after 2 hrs by Western blot analysis. The format is functional, organism-based. Set-up: dose 200 mg/kg. The essentials: as §1
Test [29] relates to C2C12. The experiment in a line: Activation of AMPK in mouse C2C12 cells assessed as increase of ADP/ATP ratio level after 2 hrs by spectrophotometric analysis. The format is cell-based. The procedure, abridged:
as §3

Test [30] relates to H4IIE. Kind of test: Activation of AMPK in rat H4IIE cells assessed as decrease of ATP level by spectrophotometric analysis. The format is cell-based. The procedure, abridged: as §3
For test [31], the system named is 3T3-L1. Kind of test: Activation of AMPK in mouse 3T3L1 cells assessed as increase of AMP/ATP ratio level after 2 hrs by spectrophotometric analysis. The format is cell-based. The essentials:
as §3

For test [32], the system named is C2C12. Kind of test: Activation of AMPK in mouse C2C12 cells assessed as increase of AMP/ATP ratio level after 2 hrs by spectrophotometric analysis. The format is cell-based. The procedure, abridged: as §3
Test [33] deals with 5'-AMP-activated protein kinase catalytic subunit alpha-1 (Rattus norvegicus) (UniProt P54645). The experiment in a line: Increase of AMPKalpha phosphorylation at Thr172 in rat H4IIE cells after 1 hr by Western blot analysis. The format is cell-based. The procedure, abridged:
as §5

Test [34] deals with Mus musculus. Kind of test: Activation of AMPK in C57BL/6J mouse skeletal muscle assessed as increase of PGC-1alpha transcription at 500 mg/kg, sc after 2 hrs by RT-qPCR analysis. The conditions noted are these: Muscle tissue.

The source made the active and inactive calls. The rule behind the calls is not given here.

Sequence of 5'-AMP-activated protein kinase catalytic subunit alpha-1 (Mus musculus) (Q5EG47 whole entry): as the sequence (P54645 whole entry) above, with T269A, E518D counted along it

`C/C=C(/C)C(=O)O[C@@H]1CCC2=CC(=O)C(=C(C)C)C[C@]2(C)[C@H]1C`: in the test on H4IIE [1], the result was Active.
Take `C=C(C)[C@@H]1C[C@@]2(C)C(=CC1=O)CC[C@@H](OC(=O)/C(C)=C\C)[C@@H]2C`: the outcome with Mus musculus [2], in the test with Mus musculus [5], with Mus musculus [6], with H4IIE [1], with Mus musculus [8] and in the test on Mus musculus [12] was Active. The result (in test [14]; in test [19]; with Mus musculus [20]; with Mus musculus [21]; in test [23]; in test [24]) was Active. Besides, in the test with Mus musculus [28], the result was Active. Besides, the inhibition result in the test listed under Rattus norvegicus [3] is “Dose-dependent effect”. In addition, the Activity result with 3T3-L1 [4], in the test on C2C12 [7], in the test with H4IIE [9], in the test on H4IIE [10], with H4IIE [11] and in the test on C2C12 [13] was “Dose-dependent effect” in each case. Further, the Activity entry (with 3T3-L1 [15]; in the test with 3T3-L1 [16]; in the test on C2C12 [18]; in the test on 3T3-L1 [22]; in test [25]; in the test on H4IIE [27]) was “Dose-dependent effect” in each case. Moreover, the Activity result (in the test on C2C12 [29]; in the test on H4IIE [30]; with 3T3-L1 [31]; in the test with C2C12 [32]; in test [33]) was “Dose-dependent effect” throughout. In addition, in the test listed under Rattus norvegicus [17], the inhibition entry is “inactive”. Besides, the inhibition result in the test listed under Rattus norvegicus [26] is “Active”.
For the compound `NC(=O)c1ncn([C@@H]2O[C@H](CO)[C@@H](O)[C@H]2O)c1N`, in the test with Mus musculus [34], the result was Active.

Source of the values: ChEMBL document CHEMBL3286138, “Petasin activates AMP-activated protein kinase and modulates glucose metabolism” (J Nat Prod, 2014).
